# The list is not random: actives were taken first. Their share in the collection is about 3.9%.
# CHRM1 agonist: human M1 muscarinic receptor agonism; P11229; CHO-K1 hM1, Fluo-8 calcium fluorescence, agonist mode; 0% DMSO, 100% acetylcholine EC100; activation, % at 3 µM; hit rate 0.33% among 360,000;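 active = activation above the run's mean compound activation plus 3 SD, cut at about 16% in these data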;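 also: peak over basal fluorescence ratio within a 140 s kinetic read after compound addition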
# TAAR1 antag: antagonists of human TAAR1 | Q96RJ0 | CHO RD-HGA16 TAAR1, Fluo-8 calcium fluorescence, antagonist | inhibition, % at 3 µM | hit rate 1.5% among 360,000;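 active = inhibition above a per-plate cutoff, the mean inhibition of test compounds on that plate plus 3 SD, cut at about 49% in these data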;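 also: 0% = DMSO plus EC80 beta-PEA response and 100% = DMSO alone without agonist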
#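 Test system: CHO RD-HGA16 cells bearing hTAAR1 | Reagent: β-PEA, EC80 | Compound dosing: 3 µM, single point | Schedule: Dye loading 75 min at 37 °C, then 30 min room temperature | Signal: Calcium fluorescence with Fluo-8 | Evaluation: Percent inhibition of PEA-evoked calcium signal, max/basal emission ratio | Control set: DMSO-only wells and EC80 β-PEA-stimulated wells | Repeats: Singlicate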
# CHRM1 antagonist: human CHRM1 antagonism | P11229 | CHO-K1 hM1, Fluo-8 calcium fluorescence, ACh EC80 antagonist | inhibition, % at 3 µM | hit rate 1.3% among 360,000;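 active = percent inhibition above its own plate's cutoff, namely the mean of that plate's compound wells plus 3 SD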;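 also: peak over basal fluorescence ratio during 140 s after agonist addition; 0% = ACh EC80 plus DMSO and 100% = DMSO alone without agonist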
# TAAR1 agonist: agonists of human TAAR1. hit rate 0.99% among 360,000. Q96RJ0. CHO RD-HGA16 TAAR1, Fluo-8 calcium fluorescence; vehicle wells 0%, saturating PEA agonist 100%. activation, % at 3 µM;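 active = activation above the mean activation of all test compounds in the run plus 3 SD, cut at about 38% in these data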
#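 Test system: RD-HGA16 (CHO) cells co-expressing Gα16 and hTAAR1 / Benchmarks: DMSO vehicle as 0%, PEA at EC100 as 100% / Repeats: no replicates (n 1) / Measure: % activation from peak over basal fluorescence ratio, DMSO-to-PEA scaled / Timing: 17-24 h plating, Fluo-8 75 min 37 °C, 30 min RT / Technique: kinetic Fluo-8 calcium fluorescence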
# m5-HT2A agonist: agonists of mouse serotonin 5-HT2A receptor (HTR2A) | AID 624169 | activation, % at 7.6 µM | hit rate 0.66% among 360,000 | P35363 | CHO-K1 mHTR2A beta-arrestin complementation, luminescence; percent of 30 µM serotonin response;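 active = activation above a run cutoff, the mean activation of all tested compounds plus 3 SD, cut at about 14% in these data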;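 also: 0% = plate median of compound wells and 100% = 30 µM serotonin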
# Target sequence (P35363 whole entry, looked up): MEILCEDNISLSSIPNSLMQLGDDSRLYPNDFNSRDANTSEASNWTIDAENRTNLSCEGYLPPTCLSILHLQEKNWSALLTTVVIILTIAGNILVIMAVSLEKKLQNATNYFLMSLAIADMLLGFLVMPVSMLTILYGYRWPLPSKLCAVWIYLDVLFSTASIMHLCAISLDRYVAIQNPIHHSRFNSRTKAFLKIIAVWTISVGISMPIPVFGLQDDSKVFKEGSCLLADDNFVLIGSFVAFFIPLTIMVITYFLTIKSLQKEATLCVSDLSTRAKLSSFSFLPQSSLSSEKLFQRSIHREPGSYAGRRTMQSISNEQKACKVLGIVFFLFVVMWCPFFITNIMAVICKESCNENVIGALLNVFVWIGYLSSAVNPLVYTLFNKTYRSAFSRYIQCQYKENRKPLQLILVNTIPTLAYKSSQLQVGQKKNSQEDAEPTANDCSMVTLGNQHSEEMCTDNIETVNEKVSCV
# M1 PAM: potentiates human M1 receptor response to acetylcholine; P11229; CHO-K1 hM1, Fluo-8 calcium fluorescence, ACh EC20; 0% = ACh EC20, 100% = maximal ACh; activation, % at 3 µM; hit rate 0.088% among 360,000; in the data active = activation above about 19%, passing the limit was not always enough
# TAAR1 nonsel count: counter-screen for TAAR1 antagonists: nonselective antagonists | shares compounds with TAAR1 antag | counterscreen cell line, calcium fluorescence, antagonist mode | inhibition, % at 3 µM | hit rate 77% among 2,400; in the data active = inhibition above about 22%;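 also: CHO-Ga16 host cells stimulated with ATP at an EC80 level; 0% = agonist EC80 plus vehicle and 100% = vehicle without agonist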
# TAAR1 antag conf: human TAAR1 antagonism, confirmed; shares compounds with TAAR1 antag; inhibition, % at 3 µM; hit rate 40% among 2,400; TAAR1-expressing cells, fluorescence antagonist read-out; AID 651785; in the data active = inhibition above about 49%;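 also: CHO-Ga16 host cells challenged with agonist PEA near its EC80; 0% = agonist at EC80 plus vehicle and 100% = vehicle with no agonist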
# Ga16 ag counter: counter-screen for TAAR1 antagonists: nonselective Ga16 agonists; Ga16-expressing cells, calcium fluorescence, agonist counterscreen; hit rate 18% among 2,400; AID 651953; shares compounds with TAAR1 antag; activation, % at 3 µM; in the data active = activation above about 12%;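 also: 0% = vehicle wells and 100% = saturating stimulus response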
# TAAR1 ag count: activates human TAAR1 in antagonist counter-screen; shares compounds with TAAR1 antag; hTAAR1 cell line, fluorescence activation, agonist mode; activation, % at 3 µM; hit rate 2% among 2,400; in the data active = activation above about 37%;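 also: CHO cells stably expressing TAAR1 with calcium dye readout; 0% = DMSO vehicle and 100% = full agonist response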
# Starred values were filed as active, the others as inactive; / = no result shown.
SMILES,CHRM1 agonist,TAAR1 antag,CHRM1 antagonist,TAAR1 agonist,m5-HT2A agonist,M1 PAM,TAAR1 nonsel count,TAAR1 antag conf,Ga16 ag counter,TAAR1 ag count
COc1ccc(C2c3[nH]c4ccccc4c3C[C@H]3C(=O)N(c4ccccc4C(=O)NCCN4CCOCC4)C(=O)N23)cc1 (some centres not stated),-0.8,52.6*,0.7,8.3,-1.8,0.1,19.9,29.7,6.7,4.3
CSCC[C@@H](C(=O)NCCCCCCCCCCC(=O)N1CCN(C(=O)OC(C)(C)C)CC1)n1cc(CCO)nn1,-6.6,50.2*,8.5,20.3,5.4,-24.7,27.6*,42.5,9.2,10.4
C[C@H]1CN(C(=O)OC(C)(C)C)CCN1c1ccc(Br)c(C#N)c1,/,51.8*,/,-0.4,/,/,37.9*,45.3,11.3,13.5
COc1ccccc1/C=C/C(=O)Nc1cccc(S(=O)(=O)N2CCOCC2)c1,-5.0,58.7*,7.0,9.2,7.3,-6.2,23.9*,45.4,5.4,2.7
N#CCC(=O)N/N=C/c1ccc(OCC(=O)Nc2ccc(F)cc2)cc1,-4.3,-13.6,-1.4,3.9,4.8,3.4,/,/,/,/
CN(C(=O)c1ccc2c(c1)SC1=NS(=O)(=O)CCN12)C(c1ccccc1)c1ccccc1,-8.0,69.5*,41.0*,20.6,-0.2,-20.8,30.7*,53.2*,8.0,9.4
COc1cccc(N2CCN(C3CC(=O)N(c4ccc(Cl)c(Cl)c4)C3=O)CC2)c1 (configuration not stated),-2.4,10.7,-5.4,6.1,-2.4,7.8,/,/,/,/
CC(=O)c1cccc(NC(=O)C(C)OC(=O)Cc2c[nH]c3ccccc23)c1 (configuration not stated),-1.8,6.8,0.3,6.5,4.6,-0.7,/,/,/,/
CCC(CO)NS(=O)(=O)c1cc(-c2nn(C)c(=O)c3ccccc23)ccc1C (configuration not stated),-1.0,3.9,-0.8,6.8,0.0,7.9,/,/,/,/
CCN(c1ccccc1)S(=O)(=O)c1ccc(Cl)c(C(=O)OCC(=O)c2[nH]c(C)c(C(C)=O)c2C)c1,-8.0,63.5*,22.6,-0.2,-1.1,-20.2,21.1,26.8,2.3,4.3
COc1ccc(CCn2c(C)cc(C(=O)CSc3nnnn3-c3ccccc3)c2C)cc1OC,-6.5,49.6*,-9.8,8.0,-0.8,5.6,18.0,36.2,12.5*,6.4
CC(C)(C)NC(=O)CN(Cc1ccc(F)cc1)C(=O)Cn1nnc(-c2ccc(F)cc2)n1,-5.9,7.4,-3.0,16.8,5.4,3.4,/,/,/,/
CC(C)(CO)NCc1cc(Br)ccc1OCc1ccccc1,-10.2,-15.7,-0.6,0.5,-0.9,5.3,/,/,/,/
CN(Cc1ccccc1)C(=O)COC(=O)CCC(=O)c1ccc(F)cc1,0.4,-5.8,-1.6,0.4,-4.0,1.1,/,/,/,/
Oc1cccc(N2CCN(c3cccc(O)c3)CC2)c1,/,-9.1,/,3.9,/,/,/,/,/,/
C/C(=N\OC(=O)c1c(-c2ccccc2Cl)noc1C)c1nccs1,-4.4,-18.7,33.9,3.2,-2.2,-18.1,/,/,/,/
O=C(CCC1CCCCC1)Nc1ccc(C(=O)c2ccncc2)cc1,-5.2,66.4*,6.8,7.2,0.6,-8.2,36.4*,55.5*,10.6,11.1
O=C(COC(=O)COc1ccc(Cl)cc1)NC1CC1,-3.5,12.6,1.7,7.5,0.1,2.7,/,/,/,/
CN(C)CCCC(C)(O)C(C)(C)c1ccccc1 (configuration not stated),-9.9,-2.6,-5.9,-0.5,-5.8,5.9,/,/,/,/
CCN(CC(=O)NCc1ccc(Cl)cc1)S(=O)(=O)c1ccc(NC(C)=O)cc1,0.3,77.7*,15.2,19.1,-1.3,-1.9,20.9,46.6,9.1,11.1
O=C(NCCCN1CCCC1=O)Nc1ccc([N+](=O)[O-])cc1,-1.8,-1.1,-11.5,0.1,-2.1,6.7,/,/,/,/
O=c1c(CN2CCN(c3ccccn3)CC2)coc2ccccc12,-9.8,11.1,-6.2,-0.7,0.0,6.4,/,/,/,/
COc1ccc(NC(=O)Nc2ccc3c(c2)CC(=O)N([C@H](C)CO)C[C@@H](C)[C@H](CN(C)C(=O)Nc2ccccc2)O3)cc1,-7.4,-0.5,-9.9,1.3,-1.9,11.7,/,/,/,/
c1ccc(-c2nc(N3CCCCC3)nc3ccccc23)cc1,-4.6,-10.7,6.0,-0.5,-7.2,-2.2,/,/,/,/
O=C(NC1(Cc2ccccc2)CCN(CCCc2ccccc2)C1=O)c1ccccc1 (configuration not stated),-2.4,66.4*,16.9,25.5,-1.7,-13.9,26.4*,48.3,8.2,12.1
SMILES,CHRM1 agonist,TAAR1 antag,CHRM1 antagonist,TAAR1 agonist,m5-HT2A agonist,M1 PAM,TAAR1 nonsel count,TAAR1 antag conf,Ga16 ag counter,TAAR1 ag count
Cn1c(N)c(C(=O)CSc2nnnn2-c2ccccc2)c(=O)n(C)c1=O,-0.8,-18.4,-3.6,0.4,5.1,4.0,/,/,/,/
COc1ccc2cc(/C=C3\SC(=S)NC3=O)c(N3CCOCC3)nc2c1,-2.8,52.6*,5.0,3.8,1.5,-10.6,36.1*,41.8,5.4,-0.3
N=C1/C(=C\c2ccc(-c3cccc(C(=O)O)c3)o2)C(=O)N=C2SC=C(c3ccccc3)N12,0.1,75.7*,13.1,11.4,-2.6,-5.5,25.0*,41.6,8.1,5.2
Cc1ccccc1Cn1nc(C)c(NC(=O)c2sc3ccccc3c2Cl)c1C,-2.2,55.3*,16.4,8.7,-1.2,-9.1,26.1*,41.5,4.8,4.0
CCOC(=O)CCP(=O)(O)C(C)(O)c1ccccc1 (configuration not stated),-2.4,106.5*,-9.7,6.3,3.0,8.3,-1.1,-2.4,6.6,7.2
COc1cc(/C=C2\SC(=S)N(CCC(=O)Nc3cccc(O)c3)C2=O)cc(OC)c1OC,0.6,88.0*,16.5,13.6,2.4,-3.2,35.8*,58.3*,10.7,10.7
Nc1nonc1-n1nnc(C(=O)N/N=C/c2ccccn2)c1-c1ccccc1,2.5,-14.1,-10.9,6.8,-0.4,16.4,/,/,/,/
COc1ccc(Br)cc1/C=N/NC(=O)CN1CCN(Cc2ccccc2)CC1,-7.3,-31.4,-16.0,2.0,-4.2,10.6,/,/,/,/
Clc1cccc(Cl)c1Cn1nnc(N2CCCC2)n1,-8.0,-28.2,7.6,15.0,2.2,-1.0,/,/,/,/
